The series can be described thus: Toxicity liver stage against HepG2, at 10uM. The series is classed as cell-based. Also on record: test concentration 10 uM, cell line HepG2-A16-CD81EGFP. As to conditions: human, HepG2-A16-CD81EGFP cells; read-out: INHIBITION
In a few lines:
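Uninfected HepG2-A16-CD81EGFP cells, 3 × 10^3 per well, 1536-well, plated on prespotted compound at 10 μM final, parasite-free screening media added to match infected plates; puromycin 10 μM positive, DMSO 0.5% negative; run in parallel with 48 h PbLuc assay at 37 °C, 5% CO2; viability by CellTiter-Glo luminescence, normalized to controls.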
In the case of `Cc1nn(C(C)C)c(C)c1NC(=O)Nc1cccnc1N1CCCC1`, the cytotoxicity at 10 µM was -5.79%. In the case of `Cc1occc(=O)c1OCc1noc(C(=O)NCC(C)C)n1`, the cytotoxicity at 10 µM amounted to 6.43%. As for `COc1ccc(NC(=O)Cn2c(=O)nc(N)c3cc(C)sc32)cc1`, the cytotoxicity at 10 µM was found to be 2.31%. In the case of `Cc1ccc(C(=O)Nc2nnc(CC(C)C)s2)c(-n2cnnn2)c1C`, the cytotoxicity at 10 µM was -147%. To `COc1cccc(CNC(=O)CC2CSc3nc(C)c(C)c(=O)n32)c1` (configuration not stated) belongs -4.31%. As to `COCC(=O)Nc1cnc(N2CCOCC2)nc1`, the cytotoxicity at 10 µM is -10.7%. The result for `COc1ccccc1C(=O)N1CCC(Oc2ccc(C#N)cn2)CC1` reads 5.54%. Take `COc1cc(C2CC(=O)Nc3c2c(=O)[nH]n3C2CCCC2)ccc1O` (configuration not stated): the cytotoxicity at 10 µM is -1.37%. With `Cc1nn(Cn2ccc(C(=O)N3CCCCCC3)n2)c(C)c1Cl`, the cytotoxicity at 10 µM stood at 0.781%. To `Cc1nn(C)cc1-c1cc(C(F)F)nc(NC2CCCCC2)n1` belongs 1.84%; to `O=C1CC(c2cccnc2)c2c(sc3c2CCCC3)N1` (configuration not stated), 8.75%; to `Cc1cnc(C(=O)N2CCN(c3ncc4c(n3)CCOC4)CC2)cn1`, 4.91%. With `O=C(c1cnc(O)c(Cl)c1)N1CCCC(c2nccs2)C1` (configuration not stated), the cytotoxicity at 10 µM is 3.63%. The result for `Nc1nc(N)c2c(n1)OC1(CCN(C(=O)CC3CCCCN3)CC1)C2` (configuration not stated) reads -0.24%. To `CCN(CC)C1CCN(C(=O)NCc2cccc(-n3cccn3)c2)C1` (configuration not stated) belongs 5.79%. The result for `CC(Cc1ccc(Cl)cc1)N(C)C(=O)NCCS(C)(=O)=O` (configuration not stated) reads 0.606%. Take `COCCS(=O)(=O)Cc1nnnn1-c1ccccc1`: the cytotoxicity at 10 µM is -9.4%. To `COCCCSc1ccc(NCc2cscn2)cc1` belongs 6.43%; to `Cc1ccc(C)c(Oc2ccc(CNC(=O)C3CCS(=O)(=O)C3)cn2)c1` (configuration not stated), -3.98%. To `O=C(Nc1cccc(C(F)(F)F)c1)C1CC(=O)N(Cc2ccccn2)C1` (configuration not stated) belongs -0.505%; to `CC(C)CCC(=O)N1CCCC1c1nnc2n1CCCCC2` (configuration not stated), -8.88%. As for `CN(Cc1ccsc1)C(=O)Nc1cccc(N2CCOC2=O)c1`, the cytotoxicity at 10 µM was -12.9%. With `COCC(C)NC(=O)NCCc1cccc(OC)c1O` (configuration not stated), the cytotoxicity at 10 µM was determined as 7.87%.

In the case of `FC(F)c1nnc2ccc(N3CCC4(CCCCC4)C3)nn12`, the cytotoxicity at 10 µM came to 1.47%.

`Cc1cc(-n2cncn2)ccc1C(=O)N(C)CC(F)(F)C(F)(F)F`: the cytotoxicity at 10 µM is -10.3%. Turning to `CCN(Cc1cnn(C)c1)S(=O)(=O)N1CCCC1c1ccco1` (configuration not stated), the cytotoxicity at 10 µM was -3.55%. To `COC(=O)c1cc(C(=O)N2CCc3ccc(F)cc3C2C)ccn1` (configuration not stated) belongs 10.5%; to `CCCNC(=O)CCc1ccnc2ccccc12`, 5.25%. The result for `Cc1nc(C)n(CC2CCCN2c2ncnc3c2CCC3)n1` (configuration not stated) reads 8.03%; that for `Cc1nnc(CN(C)CC2CCCCC2)o1`, 15.6%; that for `CCNC(=O)NC1CN(Cc2ccncc2Cl)C[C@@H]1OC` (some centres not stated), 1.85%. In the case of `Cc1noc(C)c1CN(C)C(=O)C1(N)CCCCC1`, the cytotoxicity at 10 µM stood at 6.67%. The result for `CC(C)OCCN1CCC(Nc2ccc(C#N)cc2F)CC1` reads -4.94%; that for `Cn1cc(C(=O)NC2CCCC2)c(-c2cccnc2)n1`, 10.3%; that for `O=C1C(N2CCN(c3ccccc3Cl)CC2)CCN1C1CCOCC1` (configuration not stated), -0.455%. The result for `O=C(Cn1cc(I)cn1)NCC1CCC1` reads 14.5%; that for `CN(C)C(=O)Cn1ccc2cc(NC(=O)N3CCSCC3)ccc21`, 5.25%; that for `Cn1cc(C2NC3(CCCC3)C(=O)N2CC2CC2)c(=O)n(C)c1=O` (configuration not stated), 6.93%. The result for `Cc1cnc(CN2CCC(N(C)Cc3nnc(C4CC4)n3C)C2)cn1` (configuration not stated) reads -2.31%; that for `c1c(CN2CCOCC2)nc2n1CCN(C1CCOCC1)C2`, 0.997%. Consider `CC(C)c1nccc([C@@H]2C[C@@H]3CCN(Cc4ccoc4)C[C@H]3O2)n1`, for which the cytotoxicity at 10 µM was -7.47%. To `Cn1cc(-c2nnn3c2COC(CNCc2cccnc2)C3)cn1` (configuration not stated) belongs 0.824%. To `CS(=O)(=O)NCc1cn2c(n1)CN(C(=O)c1ccc[nH]1)CC2` belongs 5.69%; to `CC(=O)Nc1ccc2nc(-c3nccn3C[C@@H]3CCCO3)ccc2c1`, -8.18%; to `O=C1CCC(C(=O)N2CCC(Cn3cc(C4CCCC4)nn3)CC2)=NN1`, 5.14%. To `Cc1nccc(N2CCC(=O)N(CC3CC3)C(C(C)C)C2)n1` (configuration not stated) belongs -0.232%; to `NC(=O)c1cc2c(nc1Oc1ccccc1CN1CCCCC1)CCC2`, 3.71%. Regarding `CC(C)c1ncc(CN2C[C@@H](CN3CCCCC3)[C@@H](CO)C2)cn1`, the cytotoxicity at 10 µM is -10.2%. To `O=C(NCCO)c1coc(CN2CCN(c3ccccc3F)CC2)n1` belongs -11.2%. In the case of `CCCc1ccc2oc(C(=O)N3CCCN(C)CC3)c(C)c2c1`, the cytotoxicity at 10 µM was -8.3%. The result for `O=C(CCc1ccccc1)C1CCCN(Cc2cncn2C2CC2)C1` (configuration not stated) reads -7.12%; that for `c1cc(-c2cnccn2)cc(-c2ccn(CCCN3CCCCC3)n2)c1`, -2.15%.

With `CN(C)c1nc(NCCc2cnccn2)ncc1F`, the cytotoxicity at 10 µM stood at 5.56%. The result for `Cc1cc(C)n2nc(C(=O)N3CCCC4(CNC(=O)O4)C3)cc2n1` (configuration not stated) reads 9.48%.

With `Cc1ccccc1N1CCCN(C(=O)CCc2ccncc2)CC1`, the cytotoxicity at 10 µM was -9.88%. To `Cc1nc(N(C)C)ncc1C(=O)NCCCn1nccc1C1CC1` belongs 9.53%; to `Fc1ccccc1CN1CCCN(c2ncnc3[nH]ccc23)CC1`, -5.86%; to `O=C(NC1CCNCC1)C1(N2CCCCC2)Cc2ccccc2C1`, -5.47%. On to `Cc1ccc(C)c(NC(=O)N2CCC3(CC2)NC(=O)CC3C(=O)O)c1` (configuration not stated), for which the cytotoxicity at 10 µM is 4.9%. The result for `Cc1ccccc1OCCC(=O)N1CCc2nc(C)n(C)c(=O)c2CC1` reads -0.852%. `COCCCC1(CO)CCCN(Cc2cccc(C#N)c2)C1` (configuration not stated): the cytotoxicity at 10 µM was 4.16%.

Consider `COc1ccc(C(C(=O)O)N(C)Cc2c(C)nn(C)c2C)c(C)c1` (configuration not stated), for which the cytotoxicity at 10 µM amounted to 7.47%. To `Cc1n[nH]c(C)c1CC(=O)N1CC[C@@](C)(O)[C@@H](Cc2ccccc2)C1` belongs 5.94%; to `CCOCC(=O)N1CCC(C2CCN(Cc3ccc(Cl)cc3)C2)CC1` (configuration not stated), -9.15%; to `Cc1nnc(CN2CCCC(CCc3ccccc3C(F)(F)F)C2)o1` (configuration not stated), 3.67%. To `CCCc1nnc(N2CCCC(c3nnc(Cn4ccnc4)n3C)C2)s1` (configuration not stated) belongs -0.391%; to `CCc1ccc(C2CC(=O)Nc3n[nH]cc32)o1` (configuration not stated), 0.0773%; to `Cc1cc(CNCc2c(C)n(CC(C)C)c3ccccc23)[nH]n1`, -1.63%. With `CC(C)N1CCCC(C(=O)N2CCc3c(nc(CC4CC4)[nH]c3=O)C2)C1` (configuration not stated), the cytotoxicity at 10 µM is -7.41%. To `CCS(=O)(=O)N1CCC(c2nnc(CN3CCCCC3)n2C)CC1` belongs -6.03%.

For `NC(=O)CC1CCN(C(=O)c2cccn2Cc2cccs2)CC1`, the cytotoxicity at 10 µM was -7.19%.

Consider `CN(Cc1ccccc1)CC(O)Cn1cnc2c(Cl)cc(Cl)cc2c1=O` (configuration not stated), for which the cytotoxicity at 10 µM was -2.34%. Take `NC(=O)c1cc(C2CCCN(CCOc3ccc(F)cc3)C2)n[nH]1` (configuration not stated): the cytotoxicity at 10 µM was -7.92%.

As to `CCc1nc(CC(=O)N2CCn3c(C)nnc3C2)cs1`, the cytotoxicity at 10 µM was -9.57%.

As to `Cc1cc(C)c(CNC(=O)NCC2CCCOC2)c(=O)[nH]1` (configuration not stated), the cytotoxicity at 10 µM was -8.19%.

Take `CCCc1noc(CN2CCCCC2Cn2cncn2)n1` (configuration not stated): the cytotoxicity at 10 µM came out at 4.84%. To `Cc1nn(C)c(N2CCOCC2)c1CNCc1cscn1` belongs -8.07%; to `COCc1ccc(C(=O)N2CCCN(Cc3cscn3)CC2)cc1`, -3.07%. The result for `CC(=O)N(Cc1noc(C)n1)C1CCN(Cc2ccc(C#N)cc2)C1` (configuration not stated) reads -3.66%; that for `CNc1cc2c(nn1)CCN(C(=O)c1ccc3c(c1)CCC3)C2`, 3.15%; that for `CCc1csc(C2CCCN(C(=O)c3c[nH]c(C)n3)C2)n1` (configuration not stated), -9.03%.

As to `Cn1cc(CCC(=O)N2CCN(Cc3ccncc3)CC2)cn1`, the cytotoxicity at 10 µM is -6.64%. To `CCc1nc(C2CCCN(C(=O)c3cccc4cn[nH]c34)C2)no1` (configuration not stated) belongs -3.73%; to `O=C(COc1ccc2c(c1)CCC2)NS(=O)(=O)c1cncc(Br)c1`, -5.82%; to `CCOc1ccccc1OC1CCN(C(=O)c2nc(=O)[nH][nH]2)CC1`, -9.75%. As to `CCn1ccnc1CN1CCN(CCOc2ccccc2OC)CC1`, the cytotoxicity at 10 µM was -8.83%.

As for `COC(=O)c1ccc(N2CCN(C(=O)c3ccncc3)C(C)C2)cc1` (configuration not stated), the cytotoxicity at 10 µM was -6.38%. The result for `CN(CCCc1ccccc1)Cc1nc2c(cnn2C)c(=O)[nH]1` reads -9.56%; that for `Cc1nn(C)c(N(C)C)c1CNC(C)c1cccc(OC(C)C)c1` (configuration not stated), -7.76%.

`CN1CCC/C1=N\S(=O)(=O)c1ccc(NC(=O)CCc2cccs2)cc1`: the cytotoxicity at 10 µM was -8.55%.

In the case of `O=C(NC1CC1)[C@@H]1CCO[C@@H]2CCN(CCc3ccccc3)C[C@@H]21`, the cytotoxicity at 10 µM was found to be 3.6%. To `c1ccc([C@@H]2CN(Cc3ccncc3)C[C@H]2c2cc[nH]n2)cc1` belongs -0.189%; to `N#Cc1ccc(C(=O)N2CC[C@H]3[C@H]2CCN3CC2CC2)cc1`, -9.87%; to `Cc1cccc(CN2CCc3nnc(CO)n3CC2)n1`, 6.41%. On to `COCC(=O)N1CCC2(CCN(Cc3cccnc3)C2)CC1`, for which the cytotoxicity at 10 µM is -2.42%.

With `CC1c2ncc(CN3CCN(C)CC3)n2CCN1Cc1ccsc1` (configuration not stated), the cytotoxicity at 10 µM was 6.58%. The result for `CCN1CCOCC2(CCCN(C(=O)c3ccncc3F)C2)C1` (configuration not stated) reads -3.16%.

(Values after ChEMBL document CHEMBL4513216, “Probing the Open Global Health Chemical Diversity Library for Multistage-Active Starting Points for Next-Generation Antimalarials” (ACS Infect Dis, 2020).)
